Results on three compounds are retold here after PMC7649109 (International Journal for Parasitology: Drugs and Drug …, 2020).

The test system of data set [1] is Trypanosoma congolense IL3000. In words: resazurin viability assay, T. congolense IL3000 bloodstream forms. The data set is classed as cell-based. In outline:
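Bloodstream-form parasites were grown in MEM base with 10% goat serum, 14 μL/L β-mercaptoethanol, glutamine and antibiotics at 34 °C/5% CO2. Cells at 5 × 10^4/well were exposed to 23 doubling dilutions plus no-drug controls, with DMSO held at 1% (v/v) per well, for 48 h. Resazurin was then added for a further 24 h. EC50 is the mean ± SEM of ≥3 independent determinations.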
Background: Alamar Blue is a resazurin reagent that responds to reducing activity.

The subject of data set [2] is Trypanosoma congolense 6C3. Put plainly: resazurin viability assay, diminazene-resistant T. congolense clone 6C3. Type of data set: cell-based. To be noted: for RF (Resistance factor): Table 6; for EC50: Trypanosoma congolense, T. congolense 6C3. A digest of the protocol:
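IL3000 and diminazene-resistant 6C3 T. congolense bloodstream forms grown in MEM base with 10% goat serum, 14 μL/L β-mercaptoethanol, glutamine and antibiotics at 34 °C/5% CO2. 5 × 10^4 cells/well exposed to 23 doubling dilutions (1% v/v DMSO) plus no-drug controls for 48 h, then resazurin for a further 24 h. EC50 from ≥3 independent determinations. RF = […]; unpaired two-tailed t-test versus IL3000.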

The subject of another data set is T. brucei B48. Put plainly: resazurin viability assay, multi-drug resistant T. brucei B48. The data set is classed as cell-based, Trypanosoma brucei. The conditions noted are these: for R. F (Resistance factor): Table 1; for R. F (Resistance factor) / RF (Resistance factor): B48 versus s427 WT; for RF (Resistance factor): Table 5; for EC50: Trypanosoma brucei. In outline:
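s427 wild-type and B48 T. b. brucei bloodstream forms cultured in HMI-9 with 10% FBS at 37 °C/5% CO2. Wells of 2 × 10^4 cells received 23 doubling dilutions (1% v/v DMSO) plus no-drug controls for 48 h, followed by resazurin and 24 h more incubation. EC50 from ≥3 independent determinations. […]; unpaired two-tailed t-test versus s427.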

The next data set relates to T. brucei S427WT. In words: resazurin viability assay, T. brucei s427 wild-type bloodstream forms. Type of data set: cell-based. The conditions noted are these: Trypanosoma brucei. A digest of the protocol: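 Bloodstream forms grown in complete HMI-9 with 10% fetal bovine serum at 37 °C/5% CO2. 2 × 10^4 cells/well were exposed for 48 h to 23 doubling dilutions of the test compound or extract, with no-drug controls and 1% (v/v) DMSO per well. Resazurin was then added for a further 24 h. EC50 is the mean ± SEM of at least 3 independent determinations.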

Data set [3] is described as follows: cytotoxicity, resazurin assay on U937 cell line. Type of data set: cell-based, human. The conditions noted are these: human, U937 cells.
The test system of a further data set is U937 cell line. In words: cytotoxicity, resazurin assay on U937 cell line. The data set is classed as cell-based, human.
A further data set deals with RAW 246.7 cell line. In words: cytotoxicity, resazurin assay on RAW 246.7 cell line. Type of data set: cell-based, murine.
Assay in data set [4]: as above
The data set is classed as cell-based, murine. To be noted: mouse, RAW 264.7 macrophage cells (also printed RAW 246.7).

Where [5] appears, read: read-out: EC50, AVG ± SEM, Table 2, control, footnote b: EC50 in μM.
[6] abbreviates: read-out: EC50, AVG ± SEM, Table 6, purified compounds, n = 3.
Where [7] appears, read: read-out: EC50, AVG ± SEM, Table 5, purified compounds, T. b. brucei B48, n = 3.
Setting [8] is: read-out: EC50, AVG ± SEM, Table 5, purified compounds, T. b. brucei s427 WT, n = 3.

Molecules are shown by their SMILES. “And” between values parts separate entries of the source, which are not always exact repeats. Equal values may be shown once. Read-outs that look alike come from different tables or passages of the source.

As for `N=C(N)c1ccc(/N=N/Nc2ccc(C(=N)N)cc2)cc1` [Diminazene], the EC50 – broadly, the concentration giving half of the maximal effect – in data set [1] (setting [5]) was found to be 0.2 ± 0.03 µM; in data set [1] (setting [6]) it was 0.15 ± 0.03 µM; in data set [2] (setting [5]) it was 1.51 ± 0.09 µM; in data set [2] (setting [6]), 1.45 ± 0.04 µM. The “R. F (Resistance factor)” value in data set [2] (Table 2, 6C3 versus IL3000) was determined as 7.75. Further, the “RF (Resistance factor)” value in data set [2] (6C3 versus IL3000) stood at 9.81; in data set [2] (6C3 versus IL3000, listed as diminazene), 9.8.

Take `N=C(N)c1ccc(OCCCCCOc2ccc(C(=N)N)cc2)cc1` [Pentamidine]: the “R. F (Resistance factor)” value came to 157.84 in the data set with T. brucei B48 and 158 with T. brucei B48 (listed as pentamidine). The “RF (Resistance factor)” value in the data set on T. brucei B48 is listed as 144.08; in the data set on T. brucei B48 (listed as pentamidine), 144. Moreover, the EC50 in the data set with T. brucei B48 (read-out: EC50, AVG ± SEM, Table 1, control, footnote b: EC50 in μM, T. brucei B48) came to 0.482 ± 0.02 µM; in the data set on T. brucei B48 (setting [7]) it was 0.493 ± 0.04 µM; in the data set with T. brucei S427WT (read-out: EC50, AVG ± SEM, Table 1, control, footnote b: EC50 in μM, T. brucei s427 WT), 0.0031 ± 0.0003 µM; in the data set on T. brucei S427WT (setting [8]), 0.0034 ± 0.0004 µM.

Take `C=CC(C)(C)c1c(O)cc2c(c1O)C(=O)C[C@@H](c1ccc(O)cc1)O2` [Compound 2, 6-(1,1-dimethylallyl)naringenin]: the EC50 at 24 h was 51.2 µg/mL and 150 µM in data set [3]; 79.9 µg/mL and 235 µM in data set [4]. Besides, the “Selectivity Index (SI) Tbb427 WT” value in the data set with U937 cell line (EC50 (U937)/EC50 (T. b. brucei 427 WT)) is 22.8; with RAW 246.7 cell line (EC50 (RAW 246.7)/EC50 (T. b. brucei 427 WT)) it was 35.7. In addition, the “Selectivity Index (SI) TcoIL3000” value with U937 cell line (EC50 (U937)/EC50 (T. congolense IL3000)) stood at 9.0; with RAW 246.7 cell line (EC50 (RAW 246.7)/EC50 (T. congolense IL3000)) it was 14.0. Besides, the “RF (Resistance factor)” value with T. brucei B48 was 1.02; in data set [2] (6C3 versus IL3000) it was 0.77. The EC50 was 2.28 µg/mL and 6.69 µM in the data set with T. brucei B48 (setting [7]); 7.35 µg/mL and 21.6 µM in data set [1] (setting [6]); 5.69 µg/mL and 16.7 µM in data set [2] (setting [6]); 2.24 µg/mL and 6.58 µM in the data set on T. brucei S427WT (setting [8]).
